LMPTP block – blocks human LMPTP phosphatase | recombinant LMPTP-A, OMFP fluorogenic substrate, fluorescence intensity | P24666 | AID 651560 | 360,000 tested, 0.22% active | inhibition, % at 20 µM;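 active means compounds that cut the enzyme signal by at least half of the control window in the single-dose screen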;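 further: plate controls were DMSO wells with enzyme plus substrate for no effect and substrate without enzyme for full effect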
Target sequence (P24666 whole entry, looked up): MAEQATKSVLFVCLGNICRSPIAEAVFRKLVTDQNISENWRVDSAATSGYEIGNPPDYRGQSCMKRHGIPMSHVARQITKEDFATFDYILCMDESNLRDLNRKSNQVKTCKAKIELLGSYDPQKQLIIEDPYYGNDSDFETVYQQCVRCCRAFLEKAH
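Test system: LMPTP-A phosphatase enzyme. Amount: LMPTP-A at 0.625 nM final in the reaction. Reagent: OMFP substrate, 400 µM final. Times: 50 min at room temperature. Signal: endpoint fluorescence intensity from OMFP dephosphorylation. Read-out basis: % inhibition. Benchmarks: no-enzyme and uninhibited controls.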
STEP block – blocks human striatal-enriched tyrosine phosphatase | inhibition, % at 20 µM | 360,000 tested, 0.25% active | AID 588621 | recombinant STEP, OMFP fluorogenic substrate, fluorescence | P54829;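 active means inhibition at 20 µM, scaled per plate between control wells, above about 37%, limit read from the data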;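 further: 0% = DMSO with enzyme and substrate and 100% = substrate only without enzyme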
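Also added – OMFP at 25 µM · Test system – STEP tyrosine phosphatase · Technique – FITC-channel fluorescence of OMFP product · Schedule – 20 min at room temperature, dark · Evaluation – control-normalized % inhibition with plate pattern correction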
SUMO1-SIM PPI – alters human SUMO1 binding to SIM partners; P63165; SUMO1 binding to a labelled peptide, TR-FRET, 1 h; inhibition, % at 20 µM; 360,000 tested, 0.33% active; in the data active means inhibition above about 37%
Target sequence (P63165 whole entry, looked up): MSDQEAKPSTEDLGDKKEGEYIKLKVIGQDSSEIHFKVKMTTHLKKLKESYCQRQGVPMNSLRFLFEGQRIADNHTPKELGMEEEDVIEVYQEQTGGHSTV
DNMT1 block – DNMT1 (human) enzyme inhibition; DNMT1 molecular beacon, Hinp1I cleavage, fluorescence; inhibition (reported as % activation of signal), % at 10 µM; 360,000 tested, 0.83% active; AID 588458; in the data active means inhibition above about 50%
Scp-1 inhibitor – inhibitors of human Scp-1 phosphatase. Recombinant Scp1, phosphopeptide, malachite green phosphate absorbance. inhibition, % at 20 µM. 340,000 tested, 0.88% active. AID 493091;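 active means inhibition above about 50% at 20 µM, limit read from the data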;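 further: plate controls were DMSO wells with enzyme for no effect and wells lacking enzyme for full effect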
Target sequence (Q9GZU7 76-261 limits assumed): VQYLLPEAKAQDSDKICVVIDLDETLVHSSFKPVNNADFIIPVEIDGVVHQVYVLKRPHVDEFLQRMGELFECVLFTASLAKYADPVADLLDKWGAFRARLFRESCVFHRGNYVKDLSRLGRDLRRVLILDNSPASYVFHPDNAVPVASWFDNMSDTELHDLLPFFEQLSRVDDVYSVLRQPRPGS
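Test system: SCP-1 phosphatase catalytic domain, residues 76-261 | Compound dosing: One concentration, 20 µM, with 1.0% DMSO | Schedule: 45 min room-temperature reaction, 5 min colour, 30 min stabiliser | Detection: Absorbance at 630 nm | Read-out basis: % inhibition of SCP-1 phosphate liberation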
Scp1 confirm – Scp-1 (human) inhibition, single-dose confirmed. shares compounds with Scp-1 inhibitor. recombinant SCP-1 catalytic domain, phosphate release, malachite green absorbance. inhibition, % at 20 µM. 2,500 tested, 61% active;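 further: plate controls were DMSO with enzyme for no effect and buffer wells lacking enzyme for full effect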
MG interference – interferes with malachite green readout, flagging false Scp-1 hits. 2,500 tested, under 10 active. shares compounds with Scp-1 inhibitor. apparent inhibition (interference), % at 20 µM. Colorimetric interference counterscreen, malachite green absorbance 630 nm;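 further: compounds added after enzyme reaction finished so only phosphate colour detection is probed; plate controls were DMSO wells with completed Scp-1 reaction for no effect and substrate wells lacking enzyme for full effect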
Scp1 DSF – validation of human Scp-1 inhibitors by thermal shift binding | shares compounds with Scp-1 inhibitor | Recombinant SCP1, Sypro Orange thermal shift Tm | thermal shift relative to vanadate control, % at 40 µM | 1,500 tested, 25% active | AID 540329;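 active means substances whose mean melting-temperature shift, as a percentage of the reference inhibitor's shift, reaches about 5.3%, limit read from the data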;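 further: 0% = Tm of DMSO wells and 100% = Tm with sodium orthovanadate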
An asterisk follows results filed as active; nt = no result shown. In the library only some 1.7% were active in any assay of this set; here they are far more common.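 How the source made its calls, unless noted: active means inhibition of at least 30% at 20 µM; inactive means the rest.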

SMILES	LMPTP block	STEP block	SUMO1-SIM PPI	DNMT1 block	Scp-1 inhibitor	Scp1 confirm	MG interference	Scp1 DSF
COc1ccc(C(=O)N2CCN(C)C(C)C2)cc1OC1CCN(C(C)=O)CC1 (stereo not drawn)	-1	0	3	0	-2	nt	nt	nt
O=C(O)CCNc1ccc(Cl)cc1	1	1	1	19	52*	43*	-14	-21
O=C(CSc1nnc(-c2ccncc2)n1-c1ccc(F)cc1)NC(=O)NCc1ccco1	7	5	0	68*	89*	64*	-8	-3
COc1ccc(C(CNS(=O)(=O)c2ccc(NC(C)=O)c(OC)c2)N2CCCCC2)cc1 (stereo not drawn)	0	0	-6	4	50*	-16	-18	nt
O=C1NC(=S)SC1=Cc1cc(Br)ccc1O	0	-1	16	7	67*	2	-24	nt
O=C(NCc1nnc(SCC(=O)N2CCOCC2)o1)c1c(F)cccc1F	-2	-1	2	2	-2	nt	nt	nt
CN(C)c1ccc(CNC(=O)CCS(=O)(=O)c2ccc3c(c2)n(C)c(=O)c(=O)n3C)cc1	-1	2	23	30	64*	25	-12	nt
CCOc1ccc(/C=C2\SC(=S)N(CCC(=O)Nc3ccc(C(=O)O)cc3)C2=O)cc1	67*	45*	31	62*	88*	60*	-20	5
CSc1ccccc1OCc1cc(C(=O)N2CCC[C@H]2C(N)=O)no1	-1	-2	5	3	-16	nt	nt	nt
O=C1N/C(=N/S(=O)(=O)c2ccccc2)S/C1=C/c1cccnc1	-1	-1	-2	4	-1	nt	nt	nt
O=C1NC(Cc2ccc(O)cc2)c2nc3ccc(F)cc3c(=O)n2-c2cc3ccccc3cc21 (stereo not drawn)	0	-2	-6	-9	nt	nt	nt	nt
CC(=O)Nc1ccccc1NC(=O)C/C(C)=N/NC(=O)c1ccncc1	0	-4	-3	0	-1	nt	nt	nt
O=C(Cn1c(=O)oc2cc(S(=O)(=O)N3CCCCCC3)ccc21)NC1CCCCCCC1	2	2	9	24	101*	54*	-9	-13
CN1CCN(Cc2cc(=O)oc3cc4c(cc23)CCC4)CC1	-2	-2	-2	5	-8	nt	nt	nt
Nc1c(C(=O)Nc2ccc3c(c2)OCCO3)nnn1Cc1cccc(F)c1	0	0	5	0	-13	nt	nt	nt
CCCNC(=O)c1cn(CC)c2cc(N3CCN(C)CC3)c(F)cc2c1=O	1	5	0	-1	-9	nt	nt	nt
Cc1n[nH]c(=O)nc1NCCN(C)C	-4	14	1	11	-5	nt	nt	nt
COc1ccc(CCN(Cc2ccccn2)C(=S)Nc2cccc(C)c2)cc1OC	-1	-1	1	8	-6	nt	nt	nt
CC(OC(=O)Cc1c[nH]c2ccccc12)C(=O)NC1CCCCC1C (stereo not drawn)	0	0	8	1	-10	nt	nt	nt
O=C(NC12CC3CC(CC(C3)C1)C2)c1cnccn1	0	3	-3	11	51*	27	-11	nt
Cc1ccc(-c2cc(=O)c3cc(F)ccc3[nH]2)cc1	-2	-4	9	2	-10	nt	nt	nt
COC(=O)Cn1c(=NC(=O)c2nc3ccccc3s2)sc2cc(S(N)(=O)=O)ccc21	28	0	3	14	64*	52*	-15	0
COc1cc(/C=C/C(=O)O)cc(S(=O)(=O)NNC(=O)c2cc(C)oc2C)c1OC	-1	-1	4	18	53*	49*	3	-3
Cc1nc(S/C(=C\c2ccc(OCc3ccccc3Cl)cc2)C(=O)O)n[nH]1	-2	2	5	-5	11	nt	nt	nt
CC(C)c1ccc(OCCCCN2CCCCC2)cc1	-2	-2	-4	1	3	nt	nt	nt
SMILES	LMPTP block	STEP block	SUMO1-SIM PPI	DNMT1 block	Scp-1 inhibitor	Scp1 confirm	MG interference	Scp1 DSF
COC(=O)c1cc(O)cc(OC)c1C(=O)c1c(O)cc(C)cc1O	1	-2	8	-2	58*	31*	-18	1
CCc1nnc(NC(=O)CCC(=O)N2CCN(C3c4ccccc4-c4ccccc43)CC2)s1	0	1	-5	-2	72*	-21	-12	nt
N#CC1(NC(=O)Cn2ncc(Cl)c(Cl)c2=O)CCCCC1	-3	-1	1	-3	-3	nt	nt	nt
COc1ccc(C(=O)N2CCCC(c3cc(C(=O)NCc4ccc(F)cc4)no3)C2)cc1 (stereo not drawn)	0	-2	2	5	nt	nt	nt	nt
Nc1cc2nsnc2cc1Br	22	35	80*	111*	6	nt	nt	nt
CCOC(=O)c1ccc2c(c1)N(C)C(=O)c1ccccc1S2	-1	-2	-1	0	53*	3	-10	nt
Cc1ccc(S(=O)(=O)N(C)CC(=O)N2CCN(Cc3ccccc3)CC2)cc1	-1	13	4	2	2	nt	nt	nt
O=C(NCc1ccco1)C1Cc2ccccc2CN1C(=O)c1ccco1 (stereo not drawn)	3	-1	3	4	36	nt	nt	nt
CCOC(=O)c1cc(-c2cc3ccccc3o2)nc2c1c(=O)[nH]c(=O)n2CCOC	-1	1	-4	8	-3	nt	nt	nt
O=C1N=c2ccccc2=C1c1sc(NS(=O)(=O)Cc2ccccc2)nc1O	4	9	5	-1	93*	84*	-6	31*
CCOC(=O)/C(C#N)=C/c1cccn1-c1ccc(Cl)cc1	5	2	-1	-1	-14	nt	nt	nt
COc1ccccc1C(C)NC(=O)c1cc(=O)[nH]c2ccccc12 (stereo not drawn)	1	-2	0	0	74*	-2	-8	nt
O=C(NCc1cc(C(F)(F)F)ccc1Cl)c1cccc2c1C(=O)c1ccc(N3CCCCC3)cc1S2(=O)=O	1	-6	-24	32	8	nt	nt	nt
CCOC(=O)C1=C(C)N=c2s/c(=C\c3cccc(OCC(=O)O)c3)c(=O)n2C1c1ccccc1OC (stereo not drawn)	1	2	-3	-12	61*	33*	-14	5.8*
Cc1c(C(=O)NCCC2=CCCCC2)oc2ccc(S(=O)(=O)N3CCOCC3)cc12	3	4	1	-6	-11	nt	nt	nt

Source: PubChem BioAssay
